This is one part of a sample in which hits are shown more often than they occur.
Redox H2O2 prof = compounds producing H2O2 with reducing agent – biochemical, NIH compound library profiling, artefact control for MLSCN library redox annotation, primary screen; DTT-dependent redox cycling H2O2, phenol red/HRP absorbance; 100% = 100 µM peroxide control, 0% = buffer; activation, % at 10 µM; AID 878; hit rate 0.03% among 200,000;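 active = activation of at least 50% relative to the plate's high and low controls in the primary single-dose screen; inactive = activation below 50%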;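 also: compound incubated with DTT at 0.8 mM final as the reducing agent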
T cruzi inh = T. cruzi replication inhibition | T. cruzi beta-gal in NIH3T3, luminescence, 90 h | inhibition, % (concentration not given with the values) | hit rate 1.4% among 300,000;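 active = mean inhibition across valid replicates above about 55%, limit read from the data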;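 also: signal also drops with host cell toxicity which is not excluded here; 0% = plate median of DMSO wells and 100% = zero luminescence signal; higher percent means less beta-gal luminescence so fewer parasites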
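Material: NIH/3T3 host cells with β-galactosidase reporter T. cruzi; Input: 5,000 host fibroblasts per well; Medium: DMEM, 2% fetal bovine serum; Compound: 50 nL DMSO compound solution per well; Schedule: 3 h host attachment, then at least 90 h co-culture; Detection: luminescent β-galactosidase signal after 60 min lysis.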
Lmaj promast = inhibitors of Leishmania major promastigote growth; inhibition, % at 10 µM; hit rate 9% among 200,000; AID 1063; Leishmania major promastigotes, resazurin fluorescence viability; in the data active = inhibition above about 50%;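 also: promastigotes grown with compound for 44 hours at 28 °C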
MPTP inh = inhibitors of mitochondrial permeability transition pore; isolated mouse mitochondria, Ca2+ swelling absorbance, 30 min; inhibition, % at 10 µM; hit rate 1.4% among 360,000; AID 602449;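 active = inhibition of 50% or more, scaled per plate between neutral and stimulator controls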;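 also: 0% = DMSO wells given calcium and 100% = 1 mM EGTA wells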
Lipid droplet = hepatic lipid droplet formation modulation; AML12 mouse hepatocytes, oleate lipid droplets, BODIPY imaging; inhibition, % at 6.5 µM; hit rate 0.4% among 240,000;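 active = lipid droplet intensity inhibited by at least 50%, with more than 500 cells counted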
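Test system: AML12 mouse liver cells; schedule: overnight exposure; technique: high-content imaging of BODIPY-stained droplets and DAPI nuclei; read-out: % inhibition of corrected integrated BODIPY droplet signal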
Lipid drop inh = hepatic lipid droplet formation inhibition, confirmed. AID 463183. hit rate 65% among 870. AML12 mouse hepatocytes, BODIPY lipid droplet imaging; droplets induced with 100 µM oleic acid. shares compounds with Lipid droplet. inhibition, % at 5.2 µM;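 active = inhibition of lipid droplet metric at least 50%, with more than 300 cells in each of four replicates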;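 also: plate controls were DMSO with oleic acid for no effect and 5 µM Triacsin-C for full effect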
AML12 cytotox = AML12 hepatocyte cytotoxicity (counter-screen). AML12 mouse hepatocytes, DAPI nuclear morphology cytotoxicity imaging; stronger effect = higher value; cells fed 100 µM oleate overnight. hit rate 3% among 870. AID 463200. shares compounds with Lipid droplet. z-score at 5 µM; in the data active = z-score above about 6.3;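 also: compound exposure lasted overnight at 37 °C before fixation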
AML12 tox ATP = confirmation of cytotoxicity in AML12 mouse hepatocytes; shares compounds with Lipid droplet; AML12 mouse hepatocyte viability, ATP luminescence; cells loaded with 100 µM oleic acid; cytotoxicity, % at 50 µM; 530 tested, under 10 active; AID 463219;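 active = cytotoxicity above 50% in each of four replicates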;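 also: compound exposure lasted overnight at 37 °C before the ATP read; 0% = DMSO-treated cells and 100% = wells with no cells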
Starred values were filed as active, the others as inactive.

Results for COc1ccccc1N1C(=NC(=O)COc2ccccc2)SC2CS(=O)(=O)CC21 (stereo unspecified) ?
T cruzi inh: -4.0; MPTP inh: 2.3; Lipid droplet: -4.7

What do the screens show for `COc1nccnc1NS(=O)(=O)c1ccc(NCc2cc(Br)ccc2O)cc1`?
T cruzi inh: 6.2; MPTP inh: -0.3; Lipid droplet: 63.7*; Lipid drop inh: 15.0; AML12 cytotox: -0.00134

How did c1ccc(C(c2nnnn2C2CCCC2)N2CCN(c3ccccc3)CC2)cc1 (stereo unspecified) do in these assays?
Redox H2O2 prof: 0.1; T cruzi inh: 19.8; Lmaj promast: 14.2; MPTP inh: 2.0; Lipid droplet: -25.1

What do the screens show for `CCc1ccc(NC(=O)C(C)OC(=O)c2ccc(N3CCCC3)c([N+](=O)[O-])c2)cc1` (stereo unspecified)?
Redox H2O2 prof: 0.2; T cruzi inh: 0.3; Lmaj promast: 2.1; MPTP inh: 5.9; Lipid droplet: 92.5*; Lipid drop inh: 107.3*; AML12 cytotox: -0.218

Results for CS(=O)(=O)Nc1ccc(C(=O)Nc2ccccc2C(=O)NCc2ccco2)cc1 ?
T cruzi inh: 1.2; MPTP inh: -1.7; Lipid droplet: 56.6*; Lipid drop inh: -2.8; AML12 cytotox: -0.513

How did O=C(CC1CCCCC1)NCCCN1CCOCC1 do in these assays?
Redox H2O2 prof: 2.8; T cruzi inh: -2.7; Lmaj promast: 37.2; MPTP inh: 0.3

What do the screens show for `COc1ccc(Br)cc1CNC(=O)CCCc1cn(C)c2ccccc12`?
Redox H2O2 prof: 0.7; T cruzi inh: 15.4; Lmaj promast: -2.4; MPTP inh: -1.4; Lipid droplet: 70.3*; Lipid drop inh: 94.3*; AML12 cytotox: -0.28

Results for C=CCOc1ccc(/C=N/NC(=O)c2cc3c(OC)cc(OC)cc3[nH]2)cc1 ?
T cruzi inh: 22.5; MPTP inh: 1.9; Lipid droplet: 56.5*; Lipid drop inh: 51.0; AML12 cytotox: 2.27

What do the screens show for `CCn1c(O)c(N=NC(=O)CNC(=O)/C=C/c2ccccc2)c2ccccc21`?
T cruzi inh: 15.4; MPTP inh: -0.7; Lipid droplet: -1.0

How did O=C(c1ccccc1)C(O)c1ccccc1 (stereo unspecified) do in these assays?
MPTP inh: 0.2

What do the screens show for `Cc1ccccc1-c1nc(CN2CCC(C(=O)NCC3CCCO3)CC2)c(C)o1` (stereo unspecified)?
Redox H2O2 prof: 1.5; T cruzi inh: 23.7; Lmaj promast: -10.3; MPTP inh: -0.2

What do the screens show for `COC(=O)c1cn(NC(=O)c2ccc([N+](=O)[O-])cc2Cl)c(=O)c2ccccc12`?
Redox H2O2 prof: -1.3; T cruzi inh: -47.1; Lmaj promast: -11.9; MPTP inh: 0.3; Lipid droplet: 50.5*; Lipid drop inh: 25.4; AML12 cytotox: 0.565

Results for Cc1ccsc1C(=O)C1CCCN(Cc2cn(C)nc2-c2ccccc2)C1 (stereo unspecified) ?
Redox H2O2 prof: 0.1; T cruzi inh: 4.9; Lmaj promast: 6.3; MPTP inh: 1.3; Lipid droplet: -20.5

Results for COC1=CC(=O)C(OC)=C(OC)C1=O ?
MPTP inh: 0.2

What do the screens show for `CN(C)NC(=S)Nc1cccc(C(F)(F)F)c1`?
T cruzi inh: -27.0; MPTP inh: -1.7; Lipid droplet: 18.1

How did Cn1c(=O)c(C(=O)COC(=O)c2cc(C3CC3)nc3ccccc23)c(N)n(Cc2ccccc2)c1=O do in these assays?
Redox H2O2 prof: 1.3; Lmaj promast: 35.8; Lipid droplet: 55.1*; Lipid drop inh: 82.4*; AML12 cytotox: -0.963

What do the screens show for `COc1ccc(OC)c(NC(=O)Nc2nnc([C@@H]3O[C@H](CO)[C@@H](O)[C@H]3O)s2)c1`?
MPTP inh: -0.8

What do the screens show for `Cc1ccc(C(=O)N2CCc3ccccc32)cc1[N+](=O)[O-]`?
T cruzi inh: 5.4; MPTP inh: -0.7

Results for COc1cnc(-c2ccccn2)nc1Sc1c(Cl)cccc1Cl ?
Redox H2O2 prof: 2.8; T cruzi inh: 31.6; Lmaj promast: 46.7; MPTP inh: -0.9

What do the screens show for `CC(=O)N1CCN(S(=O)(=O)c2cccc(C(=O)NNC(=O)COc3ccc(Cl)cc3C)c2)CC1`?
T cruzi inh: -1.7; MPTP inh: -2.9

What do the screens show for `CC(O)(C#CCN1CCCCC1)c1ccccc1` (stereo unspecified)?
Redox H2O2 prof: 0.4; T cruzi inh: -15.5; Lmaj promast: 23.6; MPTP inh: -0.7; Lipid droplet: -6.4

What do the screens show for `COc1ccc(OC)c(/C=C/C(=O)N(C)CC(=O)Nc2cc(C)ccc2C)c1`?
Redox H2O2 prof: 0.2; T cruzi inh: -12.1; Lmaj promast: 87.3*; MPTP inh: -0.3; Lipid droplet: 59.7*; Lipid drop inh: 94.8*; AML12 cytotox: -0.0705; AML12 tox ATP: 10.1

How did Cc1cccc(Nc2ncnc3ccccc23)c1 do in these assays?
Redox H2O2 prof: -0.2; T cruzi inh: -15.9; Lmaj promast: 87.8*; MPTP inh: -0.9; Lipid droplet: 65.8*; Lipid drop inh: 53.3*; AML12 cytotox: 13.5*

Results for CC(=O)N(Cc1c(C)nn(-c2ccccc2)c1Cl)c1ccc(Cl)cc1 ?
Redox H2O2 prof: 1.0; T cruzi inh: 18.8; Lmaj promast: 17.4; MPTP inh: 0.1

How did Cc1noc(C)c1C(=O)Nc1ccc(F)cc1F do in these assays?
Redox H2O2 prof: 0.9; T cruzi inh: 8.0; Lmaj promast: -4.9; MPTP inh: -3.2; Lipid droplet: 55.3*; Lipid drop inh: 27.7; AML12 cytotox: -0.471

Results for COCCNC(=O)c1onc(CSc2ccc(F)c(F)c2)c1C(=O)NCCOC ?
T cruzi inh: -5.0; MPTP inh: -1.4

Results for CCOc1ccc(CCNC(=O)COC(=O)c2cc([N+](=O)[O-])ccc2N2CCOCC2)cc1OCC ?
T cruzi inh: 14.2; MPTP inh: -0.7; Lipid droplet: 68.3*; Lipid drop inh: 102.6*; AML12 cytotox: -0.406; AML12 tox ATP: 18.3

What do the screens show for `CC1=C(/C=N/Nc2ccc([N+](=O)[O-])cc2[N+](=O)[O-])C(C)(C)CCC1`?
Redox H2O2 prof: -0.3; T cruzi inh: 16.2; Lmaj promast: 16.5; MPTP inh: 11.9; Lipid droplet: 71.5*; Lipid drop inh: 114.6*; AML12 cytotox: -0.818; AML12 tox ATP: -13.2

Results for CCCOc1cccc(C(=O)NCCNC(=O)c2ccc(C)nc2)c1 ?
T cruzi inh: 1.8; MPTP inh: -0.8; Lipid droplet: 51.2*; Lipid drop inh: 83.3*; AML12 cytotox: -0.153; AML12 tox ATP: 4.2

How did CCCOc1ccc(C(C)=O)cc1CN1CCOCC1 do in these assays?
Redox H2O2 prof: 0.0; T cruzi inh: -1.8; Lmaj promast: -3.8; MPTP inh: -1.0; Lipid droplet: 3.9
